The record followed here is PubChem BioAssay AID602403 (The Scripps Research Institute Molecular Screening Center, 2012).

Unmarked numbers belong to inactive results.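 How the source made its calls: active means inhibition of the enzyme-probe labelling of at least 50% at one fixed dose; inactive means inhibition below 50%.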

What is called inhibition is the relative decrease from the control value, in per cent.

This test has as its target Diacylglycerol lipase-alpha (Mus musculus) (UniProt Q6WQJ1). Description: blocking of DAGLa probe labeling in membranes – biochemical, gel-based competitive ABPP, recombinant, fluorescence, selectivity assay for DAGLb inhibitor project, late-stage follow-up (AID 602403). The following applies: HEK293T membrane mouse DAGLa, at 0.4 µM, active compounds read high. The method, boiled down:
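Material: membrane proteome of 293T HEK cells transiently overexpressing mouse DAGLa; Also added: HT-01 probe, 1 µM; Read-out: percent inhibition from band integrated optical density versus DMSO control; Benchmarks: high control DMSO without compound, low control blank-gel background; Measured by: in-gel fluorescence after SDS-PAGE; Schedule: 30 min compound plus 30 min probe, 37 °C.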

Diacylglycerol lipase-alpha (Mus musculus), sequence (Q6WQJ1 whole entry, looked up): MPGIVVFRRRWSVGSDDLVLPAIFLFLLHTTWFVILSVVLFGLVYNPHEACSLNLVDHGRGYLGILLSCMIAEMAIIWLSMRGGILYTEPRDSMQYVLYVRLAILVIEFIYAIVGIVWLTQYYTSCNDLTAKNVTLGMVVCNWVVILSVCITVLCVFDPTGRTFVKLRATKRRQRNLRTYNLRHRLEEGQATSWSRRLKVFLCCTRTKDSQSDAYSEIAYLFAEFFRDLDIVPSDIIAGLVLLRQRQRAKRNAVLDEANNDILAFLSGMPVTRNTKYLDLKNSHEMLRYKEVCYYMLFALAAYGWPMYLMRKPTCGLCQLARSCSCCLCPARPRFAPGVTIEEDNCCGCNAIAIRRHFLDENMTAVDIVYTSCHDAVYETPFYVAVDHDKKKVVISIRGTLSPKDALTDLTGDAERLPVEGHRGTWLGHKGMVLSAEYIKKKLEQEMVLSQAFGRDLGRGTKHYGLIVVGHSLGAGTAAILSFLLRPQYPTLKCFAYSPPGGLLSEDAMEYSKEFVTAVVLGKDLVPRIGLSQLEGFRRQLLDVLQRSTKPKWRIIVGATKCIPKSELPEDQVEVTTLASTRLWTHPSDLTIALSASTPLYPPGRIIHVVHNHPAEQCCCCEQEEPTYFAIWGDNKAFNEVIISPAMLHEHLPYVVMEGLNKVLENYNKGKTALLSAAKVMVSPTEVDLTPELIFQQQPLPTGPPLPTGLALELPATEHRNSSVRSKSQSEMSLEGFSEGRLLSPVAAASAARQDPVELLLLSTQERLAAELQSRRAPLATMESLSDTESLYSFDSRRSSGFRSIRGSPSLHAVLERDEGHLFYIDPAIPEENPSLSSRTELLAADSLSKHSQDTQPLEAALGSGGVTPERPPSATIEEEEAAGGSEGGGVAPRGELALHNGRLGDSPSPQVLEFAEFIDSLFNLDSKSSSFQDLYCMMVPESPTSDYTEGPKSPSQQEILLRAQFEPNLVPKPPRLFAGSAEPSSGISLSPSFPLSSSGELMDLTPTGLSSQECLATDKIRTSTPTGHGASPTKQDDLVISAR

On to `O=C(N1CCCCC1Cc1ccccc1)n1cc(-c2ccc(-c3ccccc3)cc2)nn1` (stereo unspecified), for which the inhibition was 40%.
